Many of the other results were omitted from the sample, so hits are more common in it than they were.
INS promoter act: TRM-6 insulin promoter activation. TRM-6 cells, insulin promoter eGFP reporter, imaging; plate-scaled: unstimulated 0, stimulated control 100. 0.81% of 130,000 active. activation, % at 2 µM. AID 1296;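 active = activation at 2 µM above a set limit, confirmed on inspection of the cell images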;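 note: share of cells whose green reporter signal exceeds an intensity cutoff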
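Test system: human fetal islet-derived TRM-6 cells with tamoxifen-inducible insulin promoter–eGFP reporter; schedule: overnight tamoxifen, then two-day compound incubation at 37 °C; measured by: high-content imaging of fixed cells with Hoechst nuclear stain; evaluation: percent cells above green-intensity threshold, converted to percent activation versus plate controls; control set: stimulated and unstimulated wells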
* = called active by the depositor.

SMILES | INS promoter act
CC(C)c1cc(NC(=O)CCl)on1 | 127
COc1ccc(CNC(=S)Nc2cccc(C)c2C)cc1 | 0
CCN(c1ccc(N=Cc2c(O)n(Cc3ccc(OC)cc3)c(=O)c3ccccc23)cc1)C(C)C | 471*
O=CNC(Cc1ccccc1)C(=O)O (configuration not stated) | -7
Cc1ccc(SC(C)C(=O)Nc2ccccc2C(=O)N2CCOCC2)cc1 (configuration not stated) | 83*
Cc1ccc(-c2nc3c(c(=O)c4ccccc4n3C)c(=O)n2-c2ccccc2)cc1 | 10
CC1(C)C(=O)NCCN1C(=O)CCC(=O)O | 206
O=C(O)c1ccccc1-c1ccccc1C(=O)NCc1ccco1 | -1
COc1cc(/C=C(\C#N)c2nc3ccccc3s2)ccc1OCC(=O)Nc1ccccc1 | 162
CC(C)(C)c1ccc(/C=N/NC(=S)NC2CCCCC2)cc1 | 421*
O=C(COc1ccc([N+](=O)[O-])cc1)N/N=C/c1cc([N+](=O)[O-])ccc1N1CCOCC1 | 148
C/C=C/C(=O)N1c2ccccc2C(C)=CC1(C)C | 0
CCOC(=O)C1CCCN(C(=O)CCc2ccccc2)C1 (configuration not stated) | -78
O=C(c1ccc(F)cc1)c1cn[nH]c1-c1ccccc1O | 171*
CCn1c(=NC(=O)CSC(C)=O)sc2cc(F)ccc21 | 79*
Cc1cc2c(cc1C)NC(CC(=O)NCc1ccccc1)C(=O)N2 (configuration not stated) | 106
CC1SC(c2cccc(Cl)c2)NC1=O (configuration not stated) | 7
O=c1oc2ccc(Br)cc2cc1S(=O)(=O)c1ccc(F)cc1 | 8
O=C(Nc1ccncc1)c1cc(F)cc(F)c1 | -3
Oc1ccc(C=NC2CCCCC2)c(O)c1 | -7
COc1ccc(-c2noc(CCC(=O)N3CCC(C)CC3)n2)cc1 | 113
COCCn1c(=S)[nH]c2cc(OC)c(OC)cc2c1=O | 5
CCC(=O)N1CCN=C1SCc1ccc(Cl)cc1 | 493*
COc1ccc(NCc2nnc(SCC(=O)Nc3cc(C(F)(F)F)ccc3Cl)o2)cc1 | -7
O=C1C2C(C(=O)N1/N=C/c1ccc(N3CCCCC3)o1)C1C=CC2C12CC2 (configuration not stated) | 182
SMILES | INS promoter act
Cc1ccc(C)c(-n2nnnc2SCC(=O)NCCC2=CCCCC2)c1 | 708*
O=C1NC(NS(=O)(=O)c2ccc(Cl)cc2)(C(F)(F)F)C(=O)N1Cc1cccnc1 (configuration not stated) | 6
CCCn1c(CN(C)Cc2ccccc2)nc2c1c(=O)n(C)c(=O)n2C | 0
CC[n+]1c(C=C2C=C(C)OC(C)=C2)sc2ccccc21 | 809*
Cc1ccc(S(=O)(=O)Nc2ccccc2C(=O)Nc2nc(-c3ccc(F)cc3)cs2)cc1 | -5
CN(C)c1ccc(NC(=O)CC2NCCNC2=O)cc1 (configuration not stated) | 488*
O=C(Nc1ccccc1N1CCOCC1)c1cc(-c2ccncc2)nc2ccccc12 | 236*
O=S(=O)(NCCc1cn2ccccc2n1)c1ccc2c(c1)CCCC2 | 198
C=CCNc1nc(S(=O)Cc2ccc(C)cc2)nc2c1CCCC2 (configuration not stated) | -73
COc1ccccc1-c1cn(S(=O)(=O)c2ccc(F)cc2)nc1N | -7
CCN1CCCC1CNCc1cccc(OC)c1OCc1ccccc1F (configuration not stated) | 0
CCCN(CCC)CCCNC(=O)CN1C(=O)CSc2ccc(S(=O)(=O)N3CCOCC3)cc21 | 0
CCC(=O)Nc1ccc(C(=O)N/N=C/c2cc(Br)c(OC)cc2OC)cc1 | -6
CCN(CC)S(=O)(=O)c1ccc2c3c(cccc13)C(=O)N2 | -71
COc1cc(/C(C)=N/NC(=O)C(O)(c2ccccc2)c2ccccc2)ccc1O | 8
CCc1ccc(/C=C/C(=O)c2cc(Br)ccc(=O)c2O)cc1 | 3
Cc1ccc(S(=O)(=O)Nc2cccc(C(=O)Nc3cc(C)ccn3)c2)cc1 | 7
O=C(Nc1cccc(Cl)c1)c1ccc(-n2cncn2)c([N+](=O)[O-])c1 | 6
Oc1cc2c(cc1CN1CCN(c3cccc(C(F)(F)F)c3)CC1)CCC2 | 82*
O=C(CCc1ccc(S(=O)(=O)NCCc2ccccc2)cc1)N1CCN(Cc2ccc3c(c2)OCO3)CC1 | -6
Cc1ccc(C)c(Cc2c(C)nc(C)[nH]c2=O)c1 | 0
Nc1nc(SCc2c(F)cccc2Cl)[nH]c(=O)c1-c1ccccc1 | -3
O=C1N/C(=C/c2ccc(N3CCOCC3)cc2)C(=O)N1Cc1ccc(F)cc1 | -8
CCCCC(=O)Nc1ncc2c(n1)CC(C)(C)CC2=O | -6
CCOC(=O)c1sc2nc(N3CCOCC3)c3c(c2c1N)CCN(C)C3 | 500*
SMILES | INS promoter act
CCC/C(=N\NC(=O)c1cccc(C)c1)c1ccccc1 | 0
COC(=O)CNc1ccc2c(c1)OCO2 | 393
O=C1CC(N2CCSCC2)C(=O)N1CCc1ccccc1 (configuration not stated) | -5
CCOCCCn1c(=S)[nH]c2cc(C(=O)N3CCC(C(N)=O)(N4CCCCC4)CC3)ccc2c1=O | -7
CCOc1ccc(C(=O)OCCN(CC)CC)cc1 | -80
Cc1nnc(SCC(=O)N2CCCCCC2)n(N)c1=O | 0
O=C(CCSc1nc2ccccc2s1)N/N=C/c1c(O)ccc2ccccc12 | 4
O=[N+]([O-])c1cc(C(F)(F)F)ccc1N1CCN(S(=O)(=O)c2ccc3ccccc3c2)CC1 | -6
CC(=O)N1C2CCCCC2S[C@H]2CCCCC21 (some centres not stated) | 200*
CN1CCN(S(=O)C23CC4CC(CC(C4)C2)C3)CC1 (configuration not stated) | 488*
O=C(NCc1ccc(Cl)cc1)C(=O)NCC(c1cccnc1)N1CCN(c2ccc(F)cc2)CC1 (configuration not stated) | 165*
O=C(Nc1cccc2oc(=O)ccc12)c1ccc([N+](=O)[O-])cc1[N+](=O)[O-] | 0
Cc1cc(=O)[nH]c2c(N=Nc3ccc(O)cc3)c(N)nn12 | 383*
CCN(CC)c1ccc(/C=C2\C(=O)c3ccc(C(=O)O)cc3C2=O)cc1 | 0
O=C1C(Cl)=C(Nc2ccc(F)cc2)C(=O)N1CCc1ccccc1 | 171
CCOC(=O)NC1(C(F)(F)F)C(=O)N(Cc2ccccc2)C2=C1C(=O)CC(C)(C)C2 (configuration not stated) | -3
Cc1cc(NC(=O)CCSc2ccccc2)ccc1Br | 10
O=C(NC1CCCCC1)n1c(=O)oc2ccccc21 | -3
CCN(CC)C(=O)C(=O)c1cccn1-c1ccccc1C#N | -100
O=C(Nc1cccc2cccnc12)c1ccc2c(c1)OCCO2 | 7
CN(C)c1ccc(S(=O)(=O)NCC(=O)OCC(=O)Nc2cc(Cl)cc(Cl)c2)cc1[N+](=O)[O-] | -9
COc1ccccc1NC(=O)C1=C(C)NC(=O)NC1c1cc(C)cs1 (configuration not stated) | 111
Cc1ccc([N+](=O)[O-])cc1N/C=C1\CCc2ccccc2C1=O | 4
O=S(=O)(Nc1ccc(O)c(Sc2nc3ccccc3s2)c1)c1ccc(Cl)cc1 | -7
C=CCn1c(COc2cccc3cccnc23)nnc1SCC(=O)O | 0
COc1ccccc1/C=C/C(=O)OCC(=O)c1c(N)n(C)c(=O)n(C)c1=O | 7
CSCCC(NC(=O)CCN1C(=O)c2ccccc2C1=O)C(=O)O (configuration not stated) | 6

Screening data from PubChem.
